According to ChEMBL document CHEMBL3862036, “Biphenyl Pyridazinone Derivatives as Inhaled PDE4 Inhibitors: Structural Biology and Structure-Activity Relationships” (J Med Chem, 2016):

Legend:
Adenosine receptor A2a = Adenosine receptor A2a (Homo sapiens, UniProt P29274); test: Antagonist activity at adenosine A2a receptor (unknown origin)
Rattus norvegicus [1] = test: Anti-inflammatory activity in Sprague-Dawley rat assessed as inhibition of LPS-induced neutrophilia at 25 ug/kg, it administered as suspension with Penn-Century micro-sprayer aerosolizer dosed 1 hrs before LPS challenge and measured 5 hrs post dose; assay type: functional; settings: inhaled or nasal
Outline: (§1)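 Suspensions in PBS/0.2% Tween 80 were homogenized, with lower doses made by 1:10 dilutions. 0.2 mL was given intratracheally by MicroSprayer to isoflurane-anesthetized fasted male Sprague-Dawley rats (230–280 g). At 1 or 18 h, rats received nebulized LPS (30 mL of a 1:100 PBS dilution of 100 mg/10 mL stock) over 40 min. Four hours later, BAL neutrophils were counted by flow cytometry.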

Rattus norvegicus [2] = test: Anti-inflammatory activity in Sprague-Dawley rat assessed as inhibition of LPS-induced neutrophilia at 300 ug/kg, it administered as suspension with Penn-Century micro-sprayer aerosolizer dosed 18 hrs before LPS challenge and measured 22 hrs post dose; assay type: functional; settings: inhaled or nasal; outline: as §1
[3] = Inhibition of PDE4 in PBMC (unknown origin) assessed as reduction in LPS-induced TNFalpha production incubated for 24 hrs by ELISA; settings: Homo sapiens
Adenosine receptor A1 = molecular target: T1, Adenosine receptor A1 (Homo sapiens, UniProt P30542); test: Antagonist activity at adenosine A1 receptor (unknown origin)
T1 sequence (P30542 whole entry): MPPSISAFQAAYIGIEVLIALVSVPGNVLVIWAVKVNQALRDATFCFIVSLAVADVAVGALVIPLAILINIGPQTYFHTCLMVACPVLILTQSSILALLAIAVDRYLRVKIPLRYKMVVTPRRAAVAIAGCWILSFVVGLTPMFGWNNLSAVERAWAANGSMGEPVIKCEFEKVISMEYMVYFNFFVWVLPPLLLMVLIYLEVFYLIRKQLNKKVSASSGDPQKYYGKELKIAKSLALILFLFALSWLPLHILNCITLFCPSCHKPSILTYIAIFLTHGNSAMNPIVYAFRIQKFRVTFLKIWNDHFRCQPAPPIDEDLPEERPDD

Adenosine receptor A2b = molecular target: T2, Adenosine receptor A2b (Homo sapiens, UniProt P29275); test: Antagonist activity at adenosine A2b receptor (unknown origin)
T2 sequence (P29275 whole entry): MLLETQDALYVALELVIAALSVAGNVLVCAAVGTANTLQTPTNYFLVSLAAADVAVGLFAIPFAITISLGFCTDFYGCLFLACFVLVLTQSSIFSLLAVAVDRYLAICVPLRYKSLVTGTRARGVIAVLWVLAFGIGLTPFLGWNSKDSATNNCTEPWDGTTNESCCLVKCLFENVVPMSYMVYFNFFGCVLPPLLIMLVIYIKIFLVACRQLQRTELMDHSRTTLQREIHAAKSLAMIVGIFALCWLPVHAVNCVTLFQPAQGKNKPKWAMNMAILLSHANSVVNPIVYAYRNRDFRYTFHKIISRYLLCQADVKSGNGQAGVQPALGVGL

Rattus norvegicus [4] = test: Anti-inflammatory activity in Sprague-Dawley rat assessed as inhibition of LPS-induced neutrophilia at 1000 ug/kg, it administered as suspension with Penn-Century micro-sprayer aerosolizer dosed 1 hrs before LPS challenge and measured 5 hrs post dose; assay type: functional; settings: inhaled or nasal; outline: as §1
Rattus norvegicus [5] = test: Anti-inflammatory activity in Sprague-Dawley rat assessed as inhibition of LPS-induced neutrophilia at 1000 ug/kg, it administered as suspension with Penn-Century micro-sprayer aerosolizer dosed 18 hrs before LPS challenge and measured 22 hrs post dose; assay type: functional; settings: inhaled or nasal; outline: as §1
[6] = Inhibition of PDE4 in human whole blood assessed as reduction in LPS-induced TNFalpha production incubated for 24 hrs by ELISA; assay type: tissue-based
Outline: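 Human whole blood was preincubated with LPS (final 1 μg/mL) for 10 min at 37 °C with rocking. 200 μL was added to wells holding increasing inhibitor concentrations in 100% DMSO. Plates were incubated 24 h at 37 °C under agitation, then placed on ice, diluted with PBS and centrifuged at 800g, 4 °C, for 15 min before TNF-α measurement.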

Rattus norvegicus [7] = test: Anti-inflammatory activity in Sprague-Dawley rat assessed as inhibition of LPS-induced neutrophilia at 10 to 1000 ug/kg, it administered as dry powder with lactose carrier through Penn-Century insufflator dosed 1 hrs before LPS challenge and measured 5 hrs post dose; assay type: functional
Outline: (§2)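 Compounds were micronized, comixed with lactose, and 5 mg of the mixture was insufflated intratracheally into isoflurane-anesthetized fasted male Sprague-Dawley rats (230–280 g). LPS aerosol (30 mL of a 1:100 PBS dilution of 100 mg/10 mL stock) was nebulized for 40 min at 1 or 18 h post-dose. BAL was taken 4 h later and neutrophils counted by flow cytometry. Controls: lactose alone, lactose+LPS, fluticasone (10% in lactose).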

[8] = Drug metabolism in human liver S9 fraction assessed as glucuronidation in presence of PAPS and UDPGA incubated for 20 mins; assay type: ADME, subcellular; settings: read-out: Drug metabolism
Rattus norvegicus [9] = test: Anti-inflammatory activity in Sprague-Dawley rat assessed as inhibition of LPS-induced neutrophilia at 1000 ug/kg, it administered as dry powder with lactose carrier through Penn-Century insufflator dosed 18 hrs before LPS challenge and measured 22 hrs post dose; assay type: functional; outline: as §2
Rattus norvegicus [10] = test: Anti-inflammatory activity in Sprague-Dawley rat assessed as inhibition of LPS-induced neutrophilia at 100 ug/kg, it administered as suspension with Penn-Century micro-sprayer aerosolizer dosed 1 hrs before LPS challenge and measured 5 hrs post dose; assay type: functional; settings: inhaled or nasal; outline: as §1
Rattus norvegicus [11] = test: Anti-inflammatory activity in Sprague-Dawley rat assessed as inhibition of LPS-induced neutrophilia at 100 ug/kg, it administered as suspension with Penn-Century micro-sprayer aerosolizer dosed 18 hrs before LPS challenge and measured 22 hrs post dose; assay type: functional; settings: inhaled or nasal; outline: as §1
[12] = Basicity constant, pKB of the compound; assay type: physicochemical
[13] = Pro-inflammatory activity in Sprague-Dawley rat assessed as induction of neutrophilia at 1000 ug/kg, it administered as dry powder with lactose carrier through Penn-Century insufflator; settings: in vivo, inhaled_or_intranasal, 1 mg/kg
[14] = Drug metabolism in human liver S9 fraction assessed as sulfonation in presence of PAPS and UDPGA incubated for 20 mins; assay type: ADME, subcellular; settings: read-out: Drug metabolism
Rattus norvegicus [15] = test: Anti-inflammatory activity in Sprague-Dawley rat assessed as inhibition of LPS-induced neutrophilia at 10 to 1000 ug/kg, it administered as suspension with Penn-Century micro-sprayer aerosolizer dosed 1 hrs before LPS challenge and measured 5 hrs post dose; assay type: functional; settings: inhaled or nasal; outline: as §1
Rattus norvegicus [16] = test: Anti-inflammatory activity in Sprague-Dawley rat assessed as inhibition of LPS-induced neutrophilia at 1000 ug/kg, it administered as dry powder with lactose carrier through Penn-Century insufflator dosed 1 hrs before LPS challenge and measured 5 hrs post dose; assay type: functional; outline: as §2
Rattus norvegicus [17] = test: Anti-inflammatory activity in Sprague-Dawley rat assessed as inhibition of LPS-induced neutrophilia at 30 ug/kg, it administered as suspension with Penn-Century micro-sprayer aerosolizer dosed 18 hrs before LPS challenge and measured 22 hrs post dose; assay type: functional; settings: inhaled or nasal; outline: as §1

Adenosine receptor A2a, sequence (P29274 whole entry): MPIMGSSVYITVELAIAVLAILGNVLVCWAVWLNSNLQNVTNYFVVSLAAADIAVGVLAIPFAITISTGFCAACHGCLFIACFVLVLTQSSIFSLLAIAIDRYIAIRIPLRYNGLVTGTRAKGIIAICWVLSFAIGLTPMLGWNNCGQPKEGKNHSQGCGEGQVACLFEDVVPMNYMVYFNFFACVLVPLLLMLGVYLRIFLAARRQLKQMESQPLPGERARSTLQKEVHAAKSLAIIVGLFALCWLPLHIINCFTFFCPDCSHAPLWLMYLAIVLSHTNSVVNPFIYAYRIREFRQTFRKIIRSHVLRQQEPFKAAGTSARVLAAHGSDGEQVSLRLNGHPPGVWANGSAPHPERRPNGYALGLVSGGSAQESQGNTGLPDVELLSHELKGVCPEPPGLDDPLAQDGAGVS

Row | SMILES | IC50 (Adenosine receptor A2a) | IC50 [3] | IC50 (Adenosine receptor A1) | IC50 (Adenosine receptor A2b) | IC50 [6] | metabolised at 20 min [8] | pKb [12] | fold change (FC) [13] | metabolised at 20 min [14] | inhibition in vivo at 0.025 mg/kg (Rattus norvegicus [1]) | inhibition in vivo at 0.3 mg/kg (Rattus norvegicus [2]) | inhibition in vivo at 1 mg/kg (Rattus norvegicus [4]) | inhibition in vivo at 1 mg/kg (Rattus norvegicus [5]) | ED50 (Rattus norvegicus [7]) | inhibition in vivo at 1 mg/kg (Rattus norvegicus [9]) | inhibition in vivo at 0.1 mg/kg (Rattus norvegicus [10]) | inhibition in vivo at 0.1 mg/kg (Rattus norvegicus [11]) | ED50 (Rattus norvegicus [15]) | inhibition in vivo at 1 mg/kg (Rattus norvegicus [16]) | inhibition in vivo at 0.03 mg/kg (Rattus norvegicus [17])
1 | CCn1nc(-c2cccc(-c3cc(C(=O)NC4CC4)cc(C(=O)NC4CC4)c3)c2)cc(NC(=O)Nc2c(Cl)cncc2Cl)c1=O | > 1000 nM | 0.4 nM | 324 nM | > 1000 nM | – | – | – | – | – | 54% | 27% | – | – | – | – | – | – | – | – | –
2 | CCn1nc(-c2cccc(-c3cccc(C(=O)NCCN4CCNCC4)c3)c2)cc(NC(=O)Nc2c(Cl)cncc2Cl)c1=O | 9 nM | 0.34 nM | 2 nM | – | 125 nM | – | 9.8 | – | – | – | – | – | – | – | – | 62% | 40% | – | – | –
3 | CCn1nc(-c2cccc(-c3cc(C(=O)NCCN4CCOCC4)cc(C(=O)NC4CC4)c3)c2)cc(NC(=O)Nc2c(Cl)cncc2Cl)c1=O | > 1000 nM | – | > 1000 nM | > 1000 nM | – | – | – | – | – | 55% | – | – | – | – | – | – | 29% | – | – | –
4 | CCNC(=O)c1cc(C(=O)NCCCN(C)C)cc(-c2cccc(-c3cc(NC(=O)Nc4c(Cl)cncc4Cl)c(=O)n(CC)n3)c2)c1 | > 1000 nM | 0.36 nM | 537 nM | 368 nM | – | – | – | – | – | – | 60% | – | – | – | – | – | 48% | 0.018 mg/kg | – | 58%

More lines, main results first:

Row | IC50 (Adenosine receptor A2a) | IC50 [3] | IC50 (Adenosine receptor A1) | IC50 (Adenosine receptor A2b) | IC50 [6] | metabolised at 20 min [8] | pKb [12] | fold change (FC) [13] | metabolised at 20 min [14] | SMILES | inhibition in vivo at 0.025 mg/kg (Rattus norvegicus [1]) | inhibition in vivo at 0.3 mg/kg (Rattus norvegicus [2]) | inhibition in vivo at 1 mg/kg (Rattus norvegicus [4]) | inhibition in vivo at 1 mg/kg (Rattus norvegicus [5]) | ED50 (Rattus norvegicus [7]) | inhibition in vivo at 1 mg/kg (Rattus norvegicus [9]) | inhibition in vivo at 0.1 mg/kg (Rattus norvegicus [10]) | inhibition in vivo at 0.1 mg/kg (Rattus norvegicus [11]) | ED50 (Rattus norvegicus [15]) | inhibition in vivo at 1 mg/kg (Rattus norvegicus [16]) | inhibition in vivo at 0.03 mg/kg (Rattus norvegicus [17])
5 | – | 0.55 nM | – | – | 373 nM | 0% | – | – | – | CCn1nc(-c2cccc(-c3ccc(C(=O)O)cc3)c2)cc(NC(=O)Nc2c(Cl)cncc2Cl)c1=O | – | – | 59% | 25% | 0.015 mg/kg | 8% | 50% | – | – | – | –
6 | 22 nM | 0.43 nM | 6 nM | 169 nM | 81 nM | – | 11.2 | 1.1 | – | CCn1nc(-c2cccc(-c3cccc(C(=O)NCCN4CCCCC4)c3)c2)cc(NC(=O)Nc2c(Cl)cncc2Cl)c1=O | – | – | – | – | – | – | 66% | – | – | – | –
7 | 333 nM | 0.29 nM | 11 nM | 111 nM | 64 nM | 36% | – | – | 16% | CCn1nc(-c2cccc(-c3cncc(O)c3)c2)cc(NC(=O)Nc2c(Cl)cncc2Cl)c1=O | – | – | 58% | 23% | – | – | – | – | – | – | –
8 | 33 nM | 0.3 nM | 10 nM | 120 nM | 69 nM | – | – | 1 | – | CCn1nc(-c2cccc(-c3cccc(C(=O)NC4CC4)c3)c2)cc(NC(=O)Nc2c(Cl)cncc2Cl)c1=O | – | – | – | 43% | – | 42% | 70% | – | 0.024 mg/kg | 55% | –
9 | – | 2.4 nM | – | – | 93 nM | 6% | – | – | 3% | CCn1nc(-c2cccc(-c3ccc(O)c(F)c3)c2)cc(NC(=O)Nc2c(Cl)cncc2Cl)c1=O | – | – | – | – | – | – | – | – | 0.342 mg/kg | – | –
